The source of these data is ChEMBL document CHEMBL3102706, “Natural occurrence of organofluorine and other constituents from Streptomyces sp. TC1” (J Nat Prod, 2014).

Activity calls are given as the source filed them. No cut-off for these calls is given here.

Data set [1] in a line: Antioxidant activity assessed as trolox equivalents of ABTS radical scavenging activity after 30 mins by TEAC assay. Format: functional. The procedure, abridged: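 ABTS (7 mM in water) was oxidized with 2.45 mM potassium persulfate (final) for 12–16 h in the dark at room temperature. The radical was diluted in ethanol to A734 0.700 ± 0.02 at 30 °C, then added to sample or Trolox standards (final 0–15 μM). A734 was read at 30 °C, 30 min after mixing. Results are given as μmol Trolox equivalent/g.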

For data set [2], the target named is Albumin (Bos taurus, UniProt P02769). Nature of the data set: Binding affinity to bovine serum albumin at 25 uM by fluorescence spectra analysis. As to conditions: cattle, isolated protein. The format is ADME.
Chain of Albumin (P02769 whole entry): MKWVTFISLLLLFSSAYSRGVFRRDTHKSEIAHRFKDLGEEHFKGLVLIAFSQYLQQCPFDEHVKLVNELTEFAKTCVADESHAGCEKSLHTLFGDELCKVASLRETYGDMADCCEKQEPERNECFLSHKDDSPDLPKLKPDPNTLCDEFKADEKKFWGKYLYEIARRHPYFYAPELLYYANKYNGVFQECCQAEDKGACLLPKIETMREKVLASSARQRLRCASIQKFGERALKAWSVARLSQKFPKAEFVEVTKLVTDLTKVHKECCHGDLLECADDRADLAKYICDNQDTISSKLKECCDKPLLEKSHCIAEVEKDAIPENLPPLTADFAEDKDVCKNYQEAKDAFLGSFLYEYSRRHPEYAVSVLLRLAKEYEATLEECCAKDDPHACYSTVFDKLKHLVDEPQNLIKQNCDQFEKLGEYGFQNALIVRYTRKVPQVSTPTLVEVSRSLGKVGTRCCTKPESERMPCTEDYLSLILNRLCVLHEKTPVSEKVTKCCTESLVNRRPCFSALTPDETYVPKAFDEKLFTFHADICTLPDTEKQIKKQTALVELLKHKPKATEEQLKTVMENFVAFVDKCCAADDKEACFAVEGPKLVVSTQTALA
The test system of data set [3] is DNA. Nature of the data set: Binding affinity to calf thymus DNA by absorption titration. As to conditions: Bos taurus.
A short description of data set [4]: Antioxidant activity assessed as EDTA equivalent of chelating effect after 10 mins by spectrophotometric analysis. The format is functional. The procedure, abridged: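 Ferrous-ion chelation: compounds or EDTA standard added to 2 mmol/L FeCl2 solution, then 5 mmol/L ferrozine added to start reaction. Mixture shaken vigorously and left 10 min at room temperature. Absorbance read at 562 nm. Activity expressed as mg EDTA equivalent/g.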

A short description of data set [5]: Antioxidant activity assessed as superoxide radical scavenging activity by NBT reduction assay. The format is functional.
Data set [6] has as its system DNA. Nature of the data set: Displacement of ethidium bromide from calf thymus DNA by spectrometric analysis. To be noted: Bos taurus. The format is nucleic-acid assay. The procedure, abridged:
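Competitive EtBr displacement from CT-DNA monitored by emission spectroscopy. Kq taken as slope of I0/I versus [Q]. Kapp obtained from KEB[EB] = Kapp[compound], using compound concentration giving 50% loss of EB fluorescence, KEB = 1.0 × 10^7 M−1, [EB] = 5 μM.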

In data set [7] the test system is AGS. Nature of the data set: Cytotoxicity against human AGS cells. The format is functional, cell-based.
In data set [8] the test system is HeLa. Nature of the data set: Cytotoxicity against human HeLa cells. The format is functional, cell-based.
Data set [9] concerns HCT-116. Nature of the data set: Cytotoxicity against human HCT116 cells. Format: functional, cell-based.
The test system of data set [10] is Radical scavenging activity. Nature of the data set: Antioxidant activity assessed as DPPH radical scavenging activity. Format: functional.
Data set [11] is described as follows: Antioxidant activity assessed as hydroxyl radical scavenging activity after 15 mins by spectrophotometric analysis. The format is functional.

Regarding `CC(C)C[C@H](NC(=O)[C@@H](O)C[C@H](N)CN)C(N)=O`, the values for the Activity in data set [1], in data set [2] and in [4] were 4090 µmol/g, “Active” and 11.9 mg/g, respectively. Further, the Kb in [3] was 2.36 ×10⁴ /M. The IC50 was 34.6 µM in [5], 34.7 µM in [10] and 35.5 µM in data set [11]. Besides, the Kapp in data set [6] was 0.13 ×10⁵ /M. Besides, the Kq in data set [6] is 0.26 ×10⁴ /M. Besides, the outcome in [7], in data set [8] and in [9] was inactive.

Turning to `Cc1cc(C(C)(C)C)c(O)c(C(C)(C)C)c1` [BUTYLATED HYDROXYTOLUENE], the figures for the Activity in data set [1] and in [4] were 6050 µmol/g and 15.4 mg/g, respectively. The IC50 was 8.6 µM in data set [5], 4.5 µM in data set [10] and 11.5 µM in data set [11].

Regarding `C[C@@H]1O[C@@H](OC[C@H]2O[C@@H](Oc3c(-c4ccc(O)c(O)c4)oc4cc(O)cc(O)c4c3=O)[C@H](O)[C@@H](O)[C@@H]2O)[C@H](O)[C@H](O)[C@H]1O` [RUTIN], the figures for the Activity in data set [1] and in data set [4] were 10100 µmol/g and 18.5 mg/g, respectively. For the same compound, the IC50 in data set [5] is 4.7 µM; in [10], 4.7 µM; in [11] it was 19.4 µM.

With `CC(C)(C)c1cc(CCC(=O)O)cc(C(C)(C)C)c1F`, the results for the Activity in data set [1], in [2] and in data set [4] were 6740 µmol/g, “Active” and 4.5 mg/g, respectively. The compound further returned a Kb in [3] of 3.13 ×10⁴ /M. The results for the IC50 in [5], in data set [10] and in [11] were 8.4 µM, 8.4 µM and 25.8 µM, respectively. Moreover, the Kapp in data set [6] came to 1.6 ×10⁵ /M. In data set [6], this compound yielded a Kq of 1.71 ×10⁴ /M. For the same compound, the result in [7], in [8] and in data set [9] was inactive.

As for `C=CCC(CC=C)(CC=C)c1ccc(CCCCCCCCC)cc1O`, the Activity was 4020 µmol/g in data set [1], “Active” in data set [2] and 8.4 mg/g in data set [4]. This compound returned a Kb in data set [3] of 2.23 ×10⁴ /M. The IC50 amounted to 32.8 µM in data set [5], 14.9 µM in [10] and 31.1 µM in data set [11]. This compound came in with a Kapp in data set [6] of 0.34 ×10⁵ /M. The compound further displayed a Kq in [6] of 0.68 ×10⁴ /M. The outcome in data set [7], in data set [8] and in data set [9] was inactive.

Broadly, the IC50 is the concentration that inhibits the measured activity by half.
